Source: PubChem BioAssay (Broad Institute)
A selection: hits, their analogues and other compounds. The true share with any hit is near 0.19%.
IDH1 R132H inh: inhibitors of IDH1 R132H reductase, primary screen, biochemical, plate reader, single point; Isocitrate dehydrogenase [NADP] cytoplasmic (Homo sapiens), O75874; diaphorase/resazurin fluorescence, 60 min; actives 0.18% (n = 70,000); inhibition, % at 10 µM; in the data active means inhibition above about 34%; inconclusive means no clear call, values can overlap the other calls; inactive means below about 11%;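 further: 0% = DMSO and 100% = no enzyme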
GASC1 inh: inhibitors of GASC-1 (KDM4C) histone demethylase, primary screen, biochemical, single concentration HTS. Lysine-specific demethylase 4C (Homo sapiens), Q9H3R0. GST-KDM4C 2-372, H3K9me3 peptide, LANCE TR-FRET. inhibition, % at 12.5 µM. actives 0.15% (n = 96,000). AID 720574, 2013;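 active means mean replicate inhibition above about 25%, with at least 55% of replicates also reaching it, limit read from the data, passing the limit was not always enough; inconclusive means only one of those two conditions met; inactive means neither condition met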
Target sequence (Q9H3R0 2-372 limits assumed): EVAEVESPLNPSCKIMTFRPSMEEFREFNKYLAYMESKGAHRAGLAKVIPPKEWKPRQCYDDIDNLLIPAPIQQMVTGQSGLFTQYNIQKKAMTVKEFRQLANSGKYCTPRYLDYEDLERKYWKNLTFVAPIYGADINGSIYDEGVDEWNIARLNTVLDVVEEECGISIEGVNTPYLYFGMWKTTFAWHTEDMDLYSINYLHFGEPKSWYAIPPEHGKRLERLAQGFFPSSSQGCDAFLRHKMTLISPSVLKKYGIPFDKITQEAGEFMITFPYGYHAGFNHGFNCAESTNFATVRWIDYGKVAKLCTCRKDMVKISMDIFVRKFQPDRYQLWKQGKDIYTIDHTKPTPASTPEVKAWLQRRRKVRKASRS
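Material: GST-tagged GASC-1 (JMJD2C) catalytic fragment, aa 2-372 / Quantity: enzyme final amount 10 nM / Medium: HEPES buffer, pH 7.5, plus ascorbate / Doses: one test concentration per compound / Incubation: 30 min reaction, 60 min detection, RT / Measured by: LANCE TR-FRET / Read-out: inhibition from TR-FRET ratio decrease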
Numbers without * were called inactive; ? = inconclusive; nt = no result given.

SMILES	IDH1 R132H inh	GASC1 inh
Cc1cccc(NC(=O)CSc2nc3sc4c(c3c(=O)[nH]2)CCCC4)c1	0.2	nt
CCn1c(SCC(=O)Nc2ccc(Cl)cc2Cl)nnc1-c1cc(Br)ccc1O	-0.3	nt
COC(=O)c1ccccc1NC(=O)c1c(NC(=O)CN2CCCCCC2)sc2c1CCC2	0.1	nt
COC(=O)c1c(NC(=O)CN2C(=O)c3ccccc3C2=O)sc(C)c1-c1ccccc1	0.1	nt
N#Cc1cccc(-c2ccc(C3[C@@H]4CN(C(=O)c5ccncc5)C[C@H]3N4)cc2)c1 (some centres not stated)	nt	0.4
CC(=O)c1cccc(NC(=O)NCc2cnn(C)c2)c1	-0.1	nt
COc1ccc(S(=O)(=O)N(CC(N)=O)c2ccc(C)cc2)cc1Br	0.1	nt
Cc1ccc(S(=O)(=O)NCC[C@H]2CC[C@@H](NC(=O)c3cccc(F)c3)[C@@H](CO)O2)cc1	0.9	44.4*
COc1ccccc1C(=O)Nc1ccc2c(c1)OC[C@H](C)NC[C@@H](C)[C@H](OC)CN(C)C2=O	0.1	-1.5
CC(C)NC(=O)N[C@@H]1CC[C@H](CCNC(=O)C2CCC2)O[C@@H]1CO	0.2	-1.7
O=C1Oc2cc(O)cc(O)c2[C@@H](c2ccc(O)cc2)[C@H]1[C@H]1C(=O)Oc2cc(O)cc(O)c2[C@H]1c1ccc(O)cc1	51.6*	nt
CCCNC(=O)C[C@@H]1C[C@H]2c3cc(NC(=O)CN(C)C)ccc3O[C@H]2[C@H](CO)O1	45.3*	39.7*
COc1ccc(C2CC(=O)Oc3cc(O)cc(O)c32)cc1 (configuration not stated)	0.1	nt
Cc1ccc(S(=O)(=O)NCC[C@@H]2CC[C@@H](NC(=O)c3cccc(F)c3)[C@@H](CO)O2)cc1	-0.5	0.3
O=C(O)C(c1ccccc1)N1C(=O)/C(=C/c2ccncc2)SC1=S (configuration not stated)	66.4*	nt
CC(/C=C/C(=O)NO)=C\c1ccccc1OC[C@@H]1[C@H]2C[C@H]3c4[nH]c5ccccc5c4CCN3C[C@@H]2CC[C@@H]1O	73.9*	nt
CC(C)C(C(=O)O)N1C(=O)/C(=C/c2ccccc2)SC1=S (configuration not stated)	0.8	nt
CCc1cccc(-n2c(-c3ccco3)nc3c(cnn3-c3ccccc3Cl)c2=O)c1	46.3*	nt
O=C(CCCCCC(=O)Nc1ccccc1O)N/N=C\c1cc(O)ccc1O	49.8*	nt
CCn1c(SCC(=O)Nc2ccccc2OC)nnc1-c1ccc(N)cc1	-0.1	nt
Cc1cc(C)nc(NS(=O)(=O)c2ccc(-n3c(-c4ccc5ccccc5n4)n[nH]c3=S)cc2)n1	1.9	nt
Cc1ccc(S(=O)(=O)N[C@@H]2CC[C@@H](CCNC(=O)C3CCCCC3)O[C@@H]2CO)cc1	-0.2	-0.1
CC1CCc2c(sc3ncn(CC(=O)Nc4ccccc4F)c(=O)c23)C1 (configuration not stated)	0.1	nt
Cc1nc(SCC(=O)Nc2cc(C(F)(F)F)ccc2Cl)nc2c1CCCC2	-0.9	nt
COC(=O)c1c(C)[nH]c(C(=O)CSc2nnc3cc(C)c4ccccc4n23)c1C	4.8	nt
SMILES	IDH1 R132H inh	GASC1 inh
C[C@@H]1CN([C@@H](C)CO)C(=O)c2cc(NC(=O)CCC(F)(F)F)ccc2O[C@@H](C)CCCCO[C@@H]1CN(C)Cc1ccncc1	nt	-1.0
CCCNC(=O)Nc1ccc2c(c1)OC[C@@H](C)N(C(=O)C1CCC1)C[C@@H](C)[C@@H](OC)CN(C)C2=O	84.7*	61.6*
COc1cc(OC)c(C(=O)c2ccc(O)cc2)c(OC)c1	-1.0	nt
Cc1ccc(S(=O)(=O)N[C@H]2CC[C@H](CCNC(=O)C3CCCCC3)O[C@H]2CO)cc1	66.9*	71.6*
CC(C)=CCc1c(-c2ccc(O)cc2O)oc2c(CC=C(C)C)c(O)cc(O)c2c1=O	-0.2	nt
C[C@@H]1CN([C@@H](C)CO)C(=O)Cc2cc(NC(=O)Cn3cnnn3)ccc2O[C@@H]1CN(C)Cc1ccc(C(F)(F)F)cc1	-1.8	10.8
CC(C)NC(=O)N[C@H]1CC[C@H](CCNC(=O)C2CCC2)O[C@H]1CO	0.4	26.5*
O=C(OCC1OC(Oc2ccc(O)cc2COC(=O)C2(O)C(O)CCC(=O)C2O)C(O)C(O)C1O)c1ccccc1 (configuration not stated)	36.1*	nt
